In ChEMBL document CHEMBL3286292, “Synthesis and antimicrobial activity of amine linked bis- and tris-heterocycles” (2014):
Calls of active or inactive are those of the source. The rule behind the calls is not given here.

Key:
Format in all cases: functional
Aspergillus niger [1] = assay: Antifungal activity against Aspergillus niger assessed as inhibition of spore germination at 50 ug/well after 48 hrs by agar well diffusion method; settings: for zone of inhibition at 50 µg/disc: read-out: DIZ
In short: (§1)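 Well diffusion using 6 mm bored wells loaded with DMSO solutions at three per-well amounts, with a DMSO negative control. Plates were held at 28 °C for 48 h, then zone of inhibition diameter was measured in mm. Runs were in duplicate and averaged.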

Bacillus subtilis [2] = assay: Antibacterial activity against Bacillus subtilis assessed as growth inhibition at 25 ug/well after 24 hrs by agar well diffusion method; settings: for zone of inhibition at 25 µg/disc: read-out: DIZ
In short: (§2)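 Agar well diffusion on […] swabbed with a 24 h broth culture. Samples were dissolved in DMSO and loaded at three per-well amounts into 6 mm wells. Incubation was 37 °C for 24 h, then inhibition zone diameter was read in mm. DMSO served as the negative control. Runs were in duplicate and averaged.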

Klebsiella pneumoniae [3] = assay: Antibacterial activity against Klebsiella pneumoniae assessed as growth inhibition at 100 ug/well after 24 hrs by agar well diffusion method; settings: for zone of inhibition at 100 µg/disc: read-out: DIZ; in short: as §2
Staphylococcus aureus [4] = assay: Antibacterial activity against Staphylococcus aureus assessed as growth inhibition at 50 ug/well after 24 hrs by agar well diffusion method; settings: for zone of inhibition at 50 µg/disc: read-out: DIZ; in short: as §2
Klebsiella pneumoniae [5] = assay: Antibacterial activity against Klebsiella pneumoniae assessed as growth inhibition at 25 ug/well after 24 hrs by agar well diffusion method; settings: for zone of inhibition at 25 µg/disc: read-out: DIZ; in short: as §2
Aspergillus niger [6] = assay: Antifungal activity against Aspergillus niger assessed as inhibition of spore germination at 25 ug/well after 48 hrs by agar well diffusion method; settings: for zone of inhibition at 25 µg/disc: read-out: DIZ; in short: as §1
Bacillus subtilis [7] = assay: Antibacterial activity against Bacillus subtilis assessed as growth inhibition at 100 ug/well after 24 hrs by agar well diffusion method; settings: for zone of inhibition at 100 µg/disc: read-out: DIZ; in short: as §2
Bacillus subtilis [8] = assay: Antibacterial activity against Bacillus subtilis assessed as growth inhibition at 50 ug/well after 24 hrs by agar well diffusion method; settings: for zone of inhibition at 50 µg/disc: read-out: DIZ; in short: as §2
Klebsiella pneumoniae [9] = assay: Antibacterial activity against Klebsiella pneumoniae assessed as growth inhibition at 50 ug/well after 24 hrs by agar well diffusion method; settings: for zone of inhibition at 50 µg/disc: read-out: DIZ; in short: as §2
Pseudomonas aeruginosa [10] = assay: Antibacterial activity against Pseudomonas aeruginosa assessed as growth inhibition at 100 ug/well after 24 hrs by agar well diffusion method; settings: for zone of inhibition at 100 µg/disc: read-out: DIZ; in short: as §2
Pseudomonas aeruginosa [11] = assay: Antibacterial activity against Pseudomonas aeruginosa assessed as growth inhibition at 25 ug/well after 24 hrs by agar well diffusion method; settings: for zone of inhibition at 25 µg/disc: read-out: DIZ; in short: as §2
Staphylococcus aureus [12] = assay: Antibacterial activity against Staphylococcus aureus assessed as growth inhibition at 25 ug/well after 24 hrs by agar well diffusion method; settings: for zone of inhibition at 25 µg/disc: read-out: DIZ; in short: as §2
Staphylococcus aureus [13] = assay: Antibacterial activity against Staphylococcus aureus assessed as growth inhibition at 100 ug/well after 24 hrs by agar well diffusion method; settings: for zone of inhibition at 100 µg/disc: read-out: DIZ; in short: as §2
Pseudomonas aeruginosa [14] = assay: Antibacterial activity against Pseudomonas aeruginosa assessed as growth inhibition at 50 ug/well after 24 hrs by agar well diffusion method; settings: for zone of inhibition at 50 µg/disc: read-out: DIZ; in short: as §2

SMILES | zone of inhibition at 100 µg/disc (Klebsiella pneumoniae [3]) [mm] | growth inhibition (GI) (Pseudomonas aeruginosa [11]) | growth inhibition (GI) (Pseudomonas aeruginosa [14]) | zone of inhibition at 50 µg/disc (Aspergillus niger [1]) [mm] | zone of inhibition at 25 µg/disc (Bacillus subtilis [2]) [mm] | zone of inhibition at 50 µg/disc (Staphylococcus aureus [4]) [mm] | zone of inhibition at 25 µg/disc (Klebsiella pneumoniae [5]) [mm] | zone of inhibition at 25 µg/disc (Aspergillus niger [6]) [mm] | zone of inhibition at 100 µg/disc (Bacillus subtilis [7]) [mm] | zone of inhibition at 50 µg/disc (Bacillus subtilis [8]) [mm] | zone of inhibition at 50 µg/disc (Klebsiella pneumoniae [9]) [mm] | zone of inhibition at 100 µg/disc (Pseudomonas aeruginosa [10]) [mm] | zone of inhibition at 25 µg/disc (Staphylococcus aureus [12]) [mm] | zone of inhibition at 100 µg/disc (Staphylococcus aureus [13]) [mm] | zone of inhibition at 25 µg/disc (Pseudomonas aeruginosa [11]) [mm] | zone of inhibition at 50 µg/disc (Pseudomonas aeruginosa [14]) [mm] | further results
NC(=S)N1N=C(Nc2nc(-c3ccccc3)c[nH]2)C[C@@H]1c1ccccc1 | 6 | inactive | inactive |  |  |  |  |  |  |  |  |  |  |  |  |  | zone of inhibition (Aspergillus niger [1]): inactive; growth inhibition (GI) (Bacillus subtilis [2]): inactive; growth inhibition (GI) (Staphylococcus aureus [4]): inactive; growth inhibition (GI) (Klebsiella pneumoniae [5]): inactive; growth inhibition (GI) (Aspergillus niger [6]): inactive; growth inhibition (GI) (Bacillus subtilis [7]): inactive; growth inhibition (GI) (Bacillus subtilis [8]): inactive; growth inhibition (GI) (Klebsiella pneumoniae [9]): inactive; growth inhibition (GI) (Pseudomonas aeruginosa [10]): inactive; growth inhibition (GI) (Staphylococcus aureus [12]): inactive; growth inhibition (GI) (Staphylococcus aureus [13]): inactive
Cc1ccc(-c2c[nH]c(Nc3cc(-c4ccc(C)cc4)n(C(N)=S)n3)n2)cc1 | 14 | inactive | inactive | 15 | 9 | 12 | 10 | 14 | 13 | 10 | 12 | 7 | 10 | 14 |  |  | 
Cc1ccc(-c2csc(Nc3cc(-c4ccc(C)cc4)n(-c4nc(-c5ccc(C)cc5)cs4)n3)n2)cc1 | 18 |  |  | 16 | 14 | 15 | 14 | 15 | 18 | 15 | 15 | 11 | 14 | 18 | 7 | 8 | 
NC(=S)n1nc(Nc2nc(-c3ccccc3)c[nH]2)cc1-c1ccccc1 | 24 |  |  | 20 | 18 | 20 | 19 | 19 | 22 | 20 | 20 | 14 | 18 | 23 | 10 | 12 | 
NC(=S)N1N=C(Nc2nc(-c3ccccc3)cs2)C[C@@H]1c1ccccc1 |  | inactive | inactive |  |  |  |  |  |  |  |  |  |  |  |  |  | zone of inhibition (Aspergillus niger [1]): inactive; growth inhibition (GI) (Bacillus subtilis [2]): inactive; growth inhibition (GI) (Klebsiella pneumoniae [3]): inactive; growth inhibition (GI) (Staphylococcus aureus [4]): inactive; growth inhibition (GI) (Klebsiella pneumoniae [5]): inactive; growth inhibition (GI) (Aspergillus niger [6]): inactive; growth inhibition (GI) (Bacillus subtilis [7]): inactive; growth inhibition (GI) (Bacillus subtilis [8]): inactive; growth inhibition (GI) (Klebsiella pneumoniae [9]): inactive; growth inhibition (GI) (Pseudomonas aeruginosa [10]): inactive; growth inhibition (GI) (Staphylococcus aureus [12]): inactive; growth inhibition (GI) (Staphylococcus aureus [13]): inactive
Cc1ccc(-c2csc(Nc3cc(-c4ccc(C)cc4)n(C(N)=S)n3)n2)cc1 | 16 | inactive |  | 13 | 10 | 13 | 11 | 12 | 14 | 12 | 13 | 8 | 11 | 15 |  | 6 | 
NC(=S)n1nc(Nc2nc(-c3ccc(Cl)cc3)c[nH]2)cc1-c1ccc(Cl)cc1 | 26 |  |  | 24 | 19 | 23 | 20 | 22 | 23 | 21 | 22 | 15 | 21 | 25 | 11 | 13 | 
